High-throughput results: PubChem BioAssay, The Scripps Research Institute Molecular Screening Center
Compounds with a hit are over-represented: about 2.5% of the library has one in this group of screens.
GSTO1 counter = blocks human GSTO1 in RBBP9 counter-screen | actives 1.1% (n = 300,000) | recombinant GSTO1, activity-based probe fluorescence polarization | P78417 | AID 1974 | inhibition, % at 5.96 µM;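 active = inhibition above the campaign mean inhibition plus 3 SD, cut at about 35% in these data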;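 also: 0% = GSTO1-1 with DMSO and 100% = wells lacking GSTO1-1 enzyme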
eLon inh = E. coli protease La inhibition. P0A9M0. purified E. coli Lon protease, fluorescence polarization. inhibition, % at 7.94 µM. actives 0.42% (n = 360,000). AID 602123; in the data active = inhibition above about 13%, passing the limit was not always enough;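 also: 0% = enzyme with probe and DMSO and 100% = no enzyme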
PRMT1 FP inh = PRMT1 (human) inhibition, primary screen; recombinant PRMT1, activity-based probe fluorescence polarization; inhibition, % at 2.79 µM; actives 1.3% (n = 370,000); AID 652257;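 active = inhibition above about 21% made by adding two undisclosed values, limit read from the data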
PAD4 inh = blocks human protein arginine deiminase 4 | Q9UM07 | recombinant PAD4, RCA probe fluorescence polarization | inhibition, % at 6.36 µM | actives 0.41% (n = 330,000) | AID 485272;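 active = percent inhibition above a cutoff equal to the mean of all tested compounds plus 3 SD, cut at about 15% in these data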;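 also: 0% = PAD4 with RCA probe and DMSO and 100% = probe without PAD4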
Target sequence (Q9UM07 whole entry, looked up): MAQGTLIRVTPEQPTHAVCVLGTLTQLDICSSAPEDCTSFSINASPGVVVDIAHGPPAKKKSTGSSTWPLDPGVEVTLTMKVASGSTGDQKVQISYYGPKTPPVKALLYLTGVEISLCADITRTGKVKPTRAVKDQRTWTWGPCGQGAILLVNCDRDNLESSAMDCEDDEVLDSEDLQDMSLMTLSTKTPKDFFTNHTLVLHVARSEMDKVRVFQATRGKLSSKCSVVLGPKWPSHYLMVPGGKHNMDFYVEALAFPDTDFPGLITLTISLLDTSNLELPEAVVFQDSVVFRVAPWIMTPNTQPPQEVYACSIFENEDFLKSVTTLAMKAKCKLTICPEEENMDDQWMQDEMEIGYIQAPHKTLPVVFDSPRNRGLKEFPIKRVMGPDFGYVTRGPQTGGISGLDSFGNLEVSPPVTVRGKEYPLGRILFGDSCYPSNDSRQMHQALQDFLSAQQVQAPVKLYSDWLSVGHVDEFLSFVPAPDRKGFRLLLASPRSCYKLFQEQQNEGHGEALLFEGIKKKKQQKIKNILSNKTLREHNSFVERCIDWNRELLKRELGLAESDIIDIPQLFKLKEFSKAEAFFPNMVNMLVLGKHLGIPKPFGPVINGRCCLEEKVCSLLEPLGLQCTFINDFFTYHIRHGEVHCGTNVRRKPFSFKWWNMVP
TDP2 absorb = TDP2 (human) inhibition, absorbance primary screen. recombinant TDP2, T5PNP hydrolysis, p-nitrophenol absorbance 415 nm. inhibition, % at 12.8 µM. O95551. actives 0.34% (n = 370,000);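 active = inhibition above the mean of all tested compounds plus 3 SD, set per campaign, cut at about 25% in these data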;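 also: 0% = DMSO with enzyme and 100% = buffer with substrate but no TDP2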
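test system = human TDP2 enzyme | input = TDP2 enzyme at 120 nM final | medium = 50 mM Tris-HCl pH 7.5 with Mg2+, KCl, DTT, BSA | also added = T5PNP substrate, 5 mM | times = 2 h at 37 °C | technique = epi absorbance | benchmarks = high control without enzyme, low control DMSO plus TDP2 | replication = each compound tested once, singlicate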
E coli Lon conf = confirmation of E. coli Lon protease inhibitors; shares compounds with eLon inh; purified E. coli Lon, fluorescence polarization; inhibition, % at 7.94 µM; actives 31% (n = 1,400); in the data active = inhibition above about 16%;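 also: 0% = enzyme with probe and DMSO and 100% = no enzyme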
PRMT1 confirm = PRMT1 (human) inhibition, FP confirmation; shares compounds with PRMT1 FP inh; recombinant His-PRMT1, activity-based probe fluorescence polarization; inhibition, % at 2.79 µM; actives 42% (n = 3,300); AID 687036;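 active = mean inhibition across replicates above the hit cutoff derived for the earlier primary screen, cut at about 22% in these data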
Numbers without * were called inactive; . = no result shown; + = active, no number; ! = a repeat was not active.

SMILES	GSTO1 counter	eLon inh	PRMT1 FP inh	PAD4 inh	TDP2 absorb	E coli Lon conf	PRMT1 confirm
O=c1[nH]c2c(s1)C=Nc1ccccc1N2	20.2	114.1*	68.9*	6.8	0.9	149.4*	85.3*
COc1ccc(/C=N/NC(=O)c2cccc(Br)c2)cc1CSc1ccccn1	-23.9	6.9	-0.3	-8.1	2.9	.	.
COc1ccc(N2CCCC2)c(NC(=O)c2ccc([N+](=O)[O-])o2)c1	16.0	41.3*	38.6*	-17.0	3.1	-10.1	3.4
COC(=O)c1nn(-c2ccc(OC)cc2)c(=O)cc1NN	31.9	-4.5	0.2	-10.6	-3.3	.	.
Cn1c(=O)c2[nH]c(-c3ccccc3)c(O)c2n(C)c1=O	23.6	+	75.5*	0.4	-8.4	+	23.6*
CN1CCN(c2ccc3c(c2)Oc2ccccc2CN(Cc2cn(Cc4cccc(C(F)(F)F)c4)nn2)S3(=O)=O)CC1	.	.	-0.7	.	-2.7	.	.
CCN(C(=O)c1ccc2c(=O)n3c(nc2c1)CCCCC3)c1ccc(F)cc1	-67.4	-2.0	-0.3	-1.4	-5.0	.	.
Cc1ccc(S(=O)(=O)NCC2(c3ccccc3)CCN(C)CC2)cc1	.	-0.2	-1.6	.	-4.6	.	.
Cc1cc(NS(=O)(=O)c2ccc(NC(=O)Cc3ccccc3)cc2)no1	.	.	4.2	.	2.2	.	.
O=C1C=CC(=O)c2c(O)c(N3CCN(CCOCCO)CC3)c(Br)c(O)c21	.	125.7*	65.9*	.	24.0	113.7*	93.2*
CCN(CC)CCN1C(=O)c2cccc3cc(N)cc(c23)C1=O	1.6	+	24.9*	1.9	-8.2	52.7*	22.2*
Cc1ccc(NC2=C/C(=N/S(=O)(=O)c3cccs3)c3ccccc3C2=O)cc1C	30.2	-6.5	-2.5	-17.1	-0.6	.	.
COc1ccc(NC(=O)Nc2cc(C)nn2-c2ccccc2)cc1	.	.	-0.3	.	-1.4	.	.
Cn1c(=O)c2c(ncn2CC(=O)OCC(=O)NCc2ccccc2Cl)n(C)c1=O	1.5	-1.5	0.9	-4.1	-5.2	.	.
C=CCC12C=C(OC)C(=O)C(C1=O)C1c3ccccc3CC12 (centres undefined)	.	.	-2.2	.	1.2	.	.
O=C1C=CC(=O)c2c(O)c(N3CCN(CCO)CC3)c(Cl)c(O)c21	.	171.6*	51.9*	.	8.5	96.0*	84.9*
Cc1nc(Cl)c2c(n1)NC1=C(O2)C(=O)CCC1	10.4	84.0*	36.4*	10.4	9.6	143.5*	47.9*
Cc1cc2cc(CNC(=O)c3ccco3)ccc2n1C	14.8	14.5*	35.8*	9.4	6.0	13.8	2.0
O=C(NC1CCCCN(Cc2cccc(C(F)(F)F)c2)C1=O)c1cccc(C(F)(F)F)c1 (centres undefined)	.	.	4.2	.	4.4	.	.
Cc1ccc(NC(=O)CC2SC3=NCCCN3C2=O)c(C)c1 (centres undefined)	4.8	64.0*	44.5*	-6.0	-4.3	16.9*	39.7*
Cc1cc(NS(=O)(=O)c2ccc(NC(=O)CSc3nnc(-c4ccc(Cl)cc4)n3Cc3ccco3)cc2)nc(C)n1	.	.	0.9	.	3.5	.	.
CCCn1c(NC(=O)c2ccccc2)nc(Cc2ccccc2)c1Cc1ccccc1	.	.	-2.9	.	-1.4	.	.
CCOC(=O)C1=CCN(S(=O)(=O)c2ccc(Br)cc2)C1c1cccc(Br)c1 (centres undefined)	.	.	0.2	.	1.4	.	.
CN1Cc2c(N)cccc2C(c2ccccc2)C1 (centres undefined)	6.5	54.6*!	43.5*	1.6	1.0	75.1*	7.6
CCCCCCC(=O)n1ccc2ccc(-c3ccc4ccn(Cc5ccc(OC)cc5)c4c3)cc21	.	.	4.2	.	9.4	.	.
SMILES	GSTO1 counter	eLon inh	PRMT1 FP inh	PAD4 inh	TDP2 absorb	E coli Lon conf	PRMT1 confirm
CCCCCCn1c(=O)[nH]c2nc3cc(N)c(C)cc3nc2c1=O	.	116.5*	132.3*	.	0.8	48.8*	123.0*
O=C1c2ccccc2C(=O)N1SC1CCCCC1	10.1	18.6*	63.4*	-4.3	-1.0	-65.0	73.5*
CCN(CC)Cc1cc(O)c(CN(CC)CC)cc1O	.	34.6*	30.3*	.	10.0	29.5*	76.4*
O=C1c2cccc3c(O)ccc(c23)C(=O)N1Cc1ccco1	.	+	158.2*	.	0.2	+	168.8*
O=C(CC1SC2=NCCN2C1=O)Nc1ccc(Cl)cc1 (centres undefined)	6.4	-6.2	5.2	-2.1	-5.2	.	.
CCc1c(C(C)S(=O)(=O)c2ccc(C)cc2)[nH]c(=O)n1-c1ccc(C)cc1 (centres undefined)	-3.1	62.9*	33.8*	-4.7	-5.9	8.4	14.4
Cc1ccc(S(=O)(=O)c2nc(S(C)(=O)=O)sc2N2CCCCCC2)cc1	0.2	6.1	-0.1	-0.1	16.8	.	.
O=C(CN(CCc1ccccc1)S(=O)(=O)c1ccc(F)cc1)N1CCOCC1	.	.	2.1	.	-1.9	.	.
CCOC(=O)c1c(-c2ccccc2)csc1NC(=O)CSc1nnc(C)s1	6.9	-8.0	-1.8	2.1	-9.5	.	.
C=CCOc1cccc(C2C(C(=O)c3ccc(C)o3)=C(O)C(=O)N2c2nccs2)c1 (centres undefined)	-8.1	54.7*	62.5*	-8.2	3.3	126.1*	38.0*
CCN(CC)S(=O)(=O)c1cccc(C(=O)N/N=C2\CCCC(=O)C2)c1	4.9	87.0*	45.9*	-4.9	-15.5	-27.0	-1.7
Cc1cc2cc(CNC(=O)NC3CCCCC3)ccc2n1C	-1.4	-12.0	3.0	0.0	7.1	.	.
CCN1CCN(CC(=O)Nc2nc3ccccc3s2)CC1	2.0	1.6	2.2	0.4	18.2	.	.
Oc1ccc2c(c1)OCC1(O)Cc3cc(O)c(O)cc3C21 (centres undefined)	.	+	125.2*	.	-3.0	+	119.4*
CCO[C@H]1OC(C(=O)N2CCN(Cc3ccc4c(c3)OCO4)CC2)=C[C@@H](c2cn(C(C)=O)c3ccccc23)[C@@H]1CCCO	-3.0	6.1	-0.3	-2.7	-4.0	.	.
O=S(=O)(c1ccc(F)cc1)N1CN(Cc2ccco2)c2nc3ccccc3nc21	7.5	44.0*	26.4*	6.4	-0.4	-37.4	2.8
N#Cc1c2c(c(=S)n(-c3ccccc3)c1N)CCCC2	2.5	34.2*	26.3*	1.7	-2.5	22.8*	8.1
COc1ccc(NS(=O)(=O)c2ccc(F)c(Cl)c2)cn1	-8.3	57.9*	36.9*	-6.4	-8.9	-11.0	8.3
N#Cc1ccc(C(=O)N2CCCCC2c2cc(C(=O)Nc3cccc(C#N)c3)no2)cc1 (centres undefined)	.	-3.6	-0.2	.	5.4	.	.
CSc1ccc(C2C(C(=O)c3ccco3)=C(O)C(=O)N2c2nnc(SC)s2)cc1 (centres undefined)	-4.6	40.8*	65.3*	-28.2	15.5	48.8*	33.9*
CC(=O)Nc1nc2n(n1)C(c1ccc(F)cc1)C=C(c1ccccc1)N2 (centres undefined)	-8.9	10.5	13.0	0.2	-1.1	.	.
